One molecule from ChEMBL document CHEMBL4406881, “Design, synthesis and biological evaluation of benzoylacrylic acid shikonin ester derivatives as irreversible dual inhibitors of tubulin and EGFR” (Bioorg Med Chem, 2019) can be followed below.

Each structure is given as a SMILES string. Activity calls are given as the source filed them. No cut-off for these calls is given here.

Data set [1] concerns A549. Nature of the data set: Induction of apoptosis in human A549 cells assessed as viable cells at 4 uM after 24 hrs by Annexin-V/PI staining based flow cytometry analysis (reference value: 91.4%). Type of data set: functional. The note with it: A549, 24 h, read-out: Activity. An outline of the steps:
(§1)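 A549 cells seeded overnight at 37 °C, 5% CO2, then exposed to 0, 2, 4, 8 or 12 µM for 24 h (dose series) or 8 µM for 0, 12, 24, 36 h (time series). Harvested, PBS-washed, stained with Annexin V-FITC and PI in binding buffer 15 min at room temperature in the dark, analysed by flow cytometry; three independent experiments.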

Data set [2] deals with A549. Description: Induction of apoptosis in human A549 cells assessed as early apoptotic cells at 8 uM after 24 hrs by Annexin-V/PI staining based flow cytometry analysis (reference value: 2.02%). It counts as functional.
The test system of data set [3] is A549. Description: Induction of apoptosis in human A549 cells assessed as caspase-9 cleavage expression at 2 to 8 uM after 24 hrs by Western blot analysis. Type of data set: functional, cell-based. In short, it runs like this:
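Western blot of A549 cells treated for 24 h. Lysates in RIPA buffer were run on SDS-PAGE and transferred to PVDF. Primary antibody at 1:1000 overnight at 4 °C, secondary antibody at 1:3000-1:5000 for 1 h, ECL detection. Densitometry was normalised to GAPDH; mean ± S.E.M. from three independent experiments.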

Data set [4] in a line: Toxicity in ip dosed Balb/c mouse xenografted with human A549 cells assessed as effect on body weight at 2 to 4 mg/kg, ip administered once every two days for 32 days and measured for every 2 days. It counts as organism-based. The note with it: in vivo. An outline of the steps: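 Female BALB/c nude mice (5-6 weeks) received 6×10^6 A549 cells s.c. in the flank. After two weeks (tumours ~90 mm³) they were split into 5 groups (n = 8). Dosing was 2 or 4 mg/kg, dissolved in DMSO, i.p. once every two days for 16 doses; DMSO vehicle served as control. Body weight and tumour volume (L×S²/2) were recorded every two days; mice were killed at day 32.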

Data set [5] relates to A549. Description: Induction of apoptosis in human A549 cells assessed as increase in late apoptotic cells at 4 to 12 uM after 12 hrs by PI-staining based flow cytometric analysis. Type of data set: functional, cell-based. In short, it runs like this: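 JC-1 staining of A549 cells treated for 12 h. CCCP-treated wells, 20 min at 37 °C, served as positive control. Collected cells were incubated with JC-1 solution at 37 °C for 30 min, washed, and analysed by flow cytometry for the fraction with high ΔΨm and for PI-positive cells. Results are mean ± S.E.M. of three replicates.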

The test system of data set [6] is A549. Nature of the data set: Induction of apoptosis in human A549 cells assessed as low mitochondrial membrane potential at 4 uM after 12 hrs by JC-1 staining-based flow cytometric analysis (reference value: 6.3%). Type of data set: functional.
Data set [7] has as its system A549. Description: Induction of apoptosis in human A549 cells assessed as late apoptotic cells at 8 uM after 24 hrs by Annexin-V/PI staining based flow cytometry analysis (reference value: 6.55%). It counts as functional. An outline of the steps: as §1
Data set [8] has as its system A549. Nature of the data set: Antimigratory activity against human A549 cells measured up to 48 hrs by phase contrast microscopic based wound healing assay. Type of data set: functional, cell-based. In short, it runs like this:
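A549 monolayer seeded at 2×10^5 cells per cm² overnight, incubated 24 h, then scratched with a micropipette tip. The same cell-free area was imaged by phase-contrast microscopy at 0, 24 and 48 h. Wound area was outlined by image analysis to quantify the reduction in cell-free space; n = 3.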

Data set [9] relates to A549. Nature of the data set: Cell cycle arrest in human A549 cells assessed as accumulation at G1 phase at 8 uM after 24 hrs by RNAse A/ PI staining based flow cytometric analysis (reference value: 73.30%). It counts as functional. An outline of the steps: (§2)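 A549 cells at 5.0×10^4 per well were grown 12 h at 37 °C. Treatment was 0, 2, 4 or 8 µM for 24 h, or 8 µM for 0, 12, 24 or 36 h. Cells were fixed in 70% ethanol at −20 °C for at least 12 h, then stained in PBS with 0.1 mg/mL RNase A and 5 µg/mL PI. At least 10,000 events per sample were collected by flow cytometry to give G0/G1, S and G2/M percentages.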

Data set [10] deals with A549. Description: Antitumor activity against ip dosed human A549 cells xenografted in Balb/c mouse assessed as inhibition of tumor volume by measuring fold reduction at 4 mg/kg, ip administered once every two days for 32 days relative to untreated control. Type of data set: functional. An outline of the steps:
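Female BALB/c nude mice, 5-6 weeks old, injected in the flank with 6×10^6 A549 cells in 0.1 mL ice-cold PBS. After two weeks, tumours averaging 90 mm³ were allocated by volume to 5 groups of n = 8. Drugs in DMSO were given ip once every two days, 16 doses in total; a DMSO vehicle group served as control. Tumour volume (L×S²/2) and body weight were recorded every two days; mice were killed on day 32.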

Data set [11] relates to A549. Nature of the data set: Induction of apoptosis in human A549 cells assessed as early apoptotic cells at 2 uM after 24 hrs by Annexin-V/PI staining based flow cytometry analysis (reference value: 1.15%). It counts as functional.
Data set [12] has as its system A549. Nature of the data set: Induction of apoptosis in human A549 cells assessed as necrotic cells after at 8 uM 36 hrs by Annexin-V/PI staining based flow cytometry analysis (reference value: 2.98%). It counts as functional. In short, it runs like this: as §1
Data set [13] concerns A549. Description: Induction of apoptosis in human A549 cells at 8 uM by Annexin-V/PI staining based flow cytometry analysis. It counts as functional, cell-based. The conditions noted are these: TDE = time-dependent effect. In short, it runs like this: as §1
Data set [14] concerns A549. Nature of the data set: Induction of apoptosis in human A549 cells assessed as late apoptotic cells at 8 uM after 36 hrs by Annexin-V/PI staining based flow cytometry analysis (reference value: 6.55%). Type of data set: functional. An outline of the steps:
as §1

In data set [15] the target is Epidermal growth factor receptor (Homo sapiens, UniProt P00533). Description: Inhibition of C-terminal His-tagged N-terminal GST-tagged human EGFR (668 to 1210 residues) expressed in baculovirus infected Sf9 cells after 30 mins in presence of gamma-[32p-ATP] binding assay.
Data set [16] concerns A549. Description: Cell cycle arrest in human A549 cells assessed as accumulation at S phase at 8 uM after 24 hrs by RNAse A/ PI staining based flow cytometric analysis (reference value: 19.66%). It counts as functional. In short, it runs like this: as §2
For data set [17], the system named is A549. Nature of the data set: Induction of apoptosis in human A549 cells assessed as late apoptotic cells at 8 uM after 24 hrs by Annexin-V/PI staining based flow cytometry analysis (reference value: 5.69%). It counts as functional. In short, it runs like this: as §1
Data set [18] relates to A549. Nature of the data set: Cell cycle arrest in human A549 cells assessed as accumulation at G2/M phase at 8 uM after 24 hrs by RNAse A/ PI staining based flow cytometric analysis (reference value: 12.65%). It counts as functional. In short, it runs like this:
as §2

Data set [19] concerns A549. Description: Cell cycle arrest in human A549 cells assessed as accumulation at G1 phase at 8 uM after 12 hrs by RNAse A/ PI staining based flow cytometric analysis (reference value: 67.69%). Type of data set: functional. In short, it runs like this: as §2
The test system of data set [20] is A549. Nature of the data set: Induction of apoptosis in human A549 cells assessed as necrotic cells after at 12 uM 24 hrs by Annexin-V/PI staining based flow cytometry analysis (reference value: 1.81%). Type of data set: functional. In short, it runs like this:
as §1

The subject of data set [21] is A549. Nature of the data set: Induction of apoptosis in human A549 cells assessed as early apoptotic cells at 8 uM after 36 hrs by Annexin-V/PI staining based flow cytometry analysis (reference value: 2.02%). Type of data set: functional.

Sequence of Epidermal growth factor receptor (P00533 whole entry, the tested form may be a part): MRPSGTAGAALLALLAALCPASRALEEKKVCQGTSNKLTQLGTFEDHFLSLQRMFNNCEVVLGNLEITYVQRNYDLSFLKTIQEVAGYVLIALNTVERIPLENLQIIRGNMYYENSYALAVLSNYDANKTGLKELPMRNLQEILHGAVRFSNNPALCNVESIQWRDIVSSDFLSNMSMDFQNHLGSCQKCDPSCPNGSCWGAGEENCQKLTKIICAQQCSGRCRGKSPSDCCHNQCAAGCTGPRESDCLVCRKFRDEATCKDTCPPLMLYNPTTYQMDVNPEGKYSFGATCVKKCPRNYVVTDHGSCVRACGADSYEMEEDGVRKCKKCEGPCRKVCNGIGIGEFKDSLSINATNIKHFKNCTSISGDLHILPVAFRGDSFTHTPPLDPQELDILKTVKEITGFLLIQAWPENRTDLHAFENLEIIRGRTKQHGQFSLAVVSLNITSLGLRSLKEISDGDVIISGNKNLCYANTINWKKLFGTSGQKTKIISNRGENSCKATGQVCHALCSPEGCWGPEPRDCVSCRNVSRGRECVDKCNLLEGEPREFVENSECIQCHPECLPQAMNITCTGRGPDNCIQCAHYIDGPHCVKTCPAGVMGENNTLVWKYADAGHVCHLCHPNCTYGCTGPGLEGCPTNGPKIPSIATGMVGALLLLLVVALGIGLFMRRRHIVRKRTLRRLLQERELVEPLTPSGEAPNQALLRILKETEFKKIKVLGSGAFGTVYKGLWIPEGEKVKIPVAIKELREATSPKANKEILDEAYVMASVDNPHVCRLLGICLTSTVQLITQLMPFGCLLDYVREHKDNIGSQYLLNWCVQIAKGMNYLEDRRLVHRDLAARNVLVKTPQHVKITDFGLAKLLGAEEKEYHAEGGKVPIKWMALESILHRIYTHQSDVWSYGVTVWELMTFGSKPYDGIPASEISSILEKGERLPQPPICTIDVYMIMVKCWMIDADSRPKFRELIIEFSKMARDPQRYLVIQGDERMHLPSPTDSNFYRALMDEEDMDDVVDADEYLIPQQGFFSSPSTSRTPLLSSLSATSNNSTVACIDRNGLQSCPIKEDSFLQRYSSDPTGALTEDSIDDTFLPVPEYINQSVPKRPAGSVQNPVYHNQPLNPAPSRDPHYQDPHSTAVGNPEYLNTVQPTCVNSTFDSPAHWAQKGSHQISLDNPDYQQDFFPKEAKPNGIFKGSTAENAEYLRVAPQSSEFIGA

`CC(C)=CC[C@@H](OC(=O)/C=C\C(=O)c1ccc(F)cc1)C1=CC(=O)c2c(O)ccc(O)c2C1=O`: the viability at 4 µM in data set [1] came to 71.7%. The Activity in data set [2] is reported as 31.7%; in [4], “Non-Toxic”; in data set [6] it was 27.9%; in data set [7], 27.5%; in [9], 47.33%; in data set [11], 4.62%. For the same molecule, the Activity is 3% in data set [12]; “Tde” in [13]; 41% in data set [14]; 23.66% in data set [16]; 30.5% in data set [17]; 33.75% in data set [18]. The Activity in [19] amounted to 55.88%; in [20], 4.16%; in data set [21] it was 43.8%. Besides, the result in [3] was Active. For the same molecule, the result in [5] was inactive. Moreover, the inhibition result in data set [8] is “Dose-dependent effect”. In [10], the “fold change (FC)” value is 6. Further, in data set [15], the IC50 turned out to be 22.7 nM.
